≈ marks a conversion by molar mass, not a printed value. Calls of active or inactive are those of the source. The calls are words filed in the database; no cut-off is given here.
Assays:
Plasmodium falciparum [1] = assay: Antimalarial activity against Plasmodium falciparum 3D7A infected in red blood cells assessed as inhibition of parasite growth after 24 hrs by [3H]hypoxanthine incorporation assay; assay type: functional, organism-based
Method in brief: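 P. falciparum 3D7 parasitized RBC (0.5% parasitemia, 2% hematocrit) in RPMI-1640 with 5% albumax and 5 μM hypoxanthine. 3H-hypoxanthine was then added for a further 24 h. Cells were harvested onto glass-fiber filters and incorporation was read by scintillation; IC50 was derived.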

[2] = Cytotoxicity against human HepG2 cells by ATP bioluminescene method; assay type: cell-based; details: read-out: TC50 (the source's name)
[3] = Kinetic solubility of the compound in DMSO/phosphate buffered saline at pH 7.4 by chemiluminescent nitrogen detection method; assay type: physicochemical; details: read-out: Kinetic_solubility
Method in brief: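 Kinetic solubility from DMSO stock solution in phosphate-buffered saline, pH 7.4, quantified by chemiluminescent nitrogen detection.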

Plasmodium falciparum [4] = assay: Antimalarial activity against chloroquine and pyrimethamine-resistant Plasmodium falciparum W2 assessed as inhibition of parasite growth; assay type: functional, organism-based
Method in brief: (§1)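 Growth inhibition by [3H]-hypoxanthine incorporation, which tracks parasite growth. Parasitised RBC culture (0.5% parasitemia, 2% haematocrit) in RPMI-1640 with 5% Albumax and 5 μM hypoxanthine, exposed to serial drug dilutions. Cells harvested onto glass-fibre filters, radioactivity counted, IC50 derived.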

Plasmodium falciparum [5] = assay: Antimalarial activity against chloroquine and pyrimethamine-resistant Plasmodium falciparum V1/S assessed as inhibition of parasite growth; assay type: functional, organism-based; method in brief: as §1
[6] = Selectivity index, ratio of TC50 for human HepG2 cells to IC50 for Plasmodium falciparum 3D7A; assay type: toxicity, cell-based; details: read-out: Selectivity Index
[7] = target: Voltage-gated inwardly rectifying potassium channel KCNH2 (Homo sapiens, UniProt Q12809); assay: Inhibition of human ERG by IonWorks electrophysiology
Plasmodium falciparum [8] = assay: Antimalarial activity against erythrocytic stage of Plasmodium falciparum 3D70087/N9 infected in NSG mouse engrafted with human erythrocytes assessed as parasite killing at 100 mg/kg, po qd for 4 days starting from day 3 to day 6 after parasite infection measured 48 hrs after initiation of drug treatment by Giemsa-staining based microscopy; assay type: functional, organism-based
[9] = Solubility of the compound in fasted state simulated intestinal fluid; assay type: ADME
Plasmodium falciparum [10] = details: 3D70087/N9, 100 mg/kg
[11] = Oral bioavailability in CD1 mouse at 10 mg/kg administered via gavage by LC-MS/MS analysis; assay type: ADME, organism-based; details: in vivo
Method in brief: (§2)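 Mice were dosed IV at 1 mg/kg (0.1 mg/mL in 20% encapsine, 5% DMSO in saline) or PO at 10 mg/kg (1 mg/mL suspension in 1% methylcellulose), 10 mL/kg each. After IV dosing, blood was sampled from 5 min to 24 h. Blood was mixed 1:1 with 0.1% saponine and frozen at −80 °C. Samples were acetonitrile-extracted and analyzed by positive-ESI LC-MS/MS.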

[12] = Clearance in CD1 mouse at 1 mg/kg, iv by LC-MS/MS analysis; assay type: ADME, organism-based; details: in vivo; method in brief: as §2

Voltage-gated inwardly rectifying potassium channel KCNH2, sequence (Q12809 whole entry): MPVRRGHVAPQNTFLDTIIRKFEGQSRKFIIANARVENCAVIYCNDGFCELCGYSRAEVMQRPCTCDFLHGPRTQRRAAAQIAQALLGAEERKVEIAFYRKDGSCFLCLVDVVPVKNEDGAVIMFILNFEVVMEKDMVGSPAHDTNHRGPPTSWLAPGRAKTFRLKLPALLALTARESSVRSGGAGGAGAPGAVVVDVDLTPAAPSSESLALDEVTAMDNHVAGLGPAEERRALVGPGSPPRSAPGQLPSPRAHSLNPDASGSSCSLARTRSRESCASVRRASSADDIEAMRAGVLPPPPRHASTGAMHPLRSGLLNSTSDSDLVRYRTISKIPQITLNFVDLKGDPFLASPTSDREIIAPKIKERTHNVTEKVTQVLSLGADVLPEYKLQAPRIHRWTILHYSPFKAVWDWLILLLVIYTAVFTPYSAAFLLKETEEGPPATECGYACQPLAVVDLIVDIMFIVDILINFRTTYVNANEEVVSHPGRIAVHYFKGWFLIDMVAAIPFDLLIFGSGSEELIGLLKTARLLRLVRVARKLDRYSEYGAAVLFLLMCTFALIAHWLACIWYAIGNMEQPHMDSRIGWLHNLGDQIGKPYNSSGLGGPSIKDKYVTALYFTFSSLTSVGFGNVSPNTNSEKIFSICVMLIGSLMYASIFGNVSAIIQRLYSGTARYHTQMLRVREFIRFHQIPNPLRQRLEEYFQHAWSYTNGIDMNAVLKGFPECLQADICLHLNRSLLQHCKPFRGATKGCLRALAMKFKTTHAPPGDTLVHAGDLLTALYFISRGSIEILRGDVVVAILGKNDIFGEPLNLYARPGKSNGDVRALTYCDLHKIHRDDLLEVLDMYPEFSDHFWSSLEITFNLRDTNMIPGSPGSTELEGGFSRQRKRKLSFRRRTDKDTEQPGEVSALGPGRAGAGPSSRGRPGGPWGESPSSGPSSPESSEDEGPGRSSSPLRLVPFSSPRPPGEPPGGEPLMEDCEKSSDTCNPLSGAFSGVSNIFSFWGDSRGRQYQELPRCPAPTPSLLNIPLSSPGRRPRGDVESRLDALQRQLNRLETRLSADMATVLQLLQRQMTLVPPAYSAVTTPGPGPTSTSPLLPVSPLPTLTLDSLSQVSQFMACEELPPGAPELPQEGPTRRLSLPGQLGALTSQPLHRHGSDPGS

SMILES	IC50 (Plasmodium falciparum [1]) [nM]	also measured
O=C(NCCCNc1nc2ccncc2[nH]1)c1cc(Cl)cc(Cl)c1	1060	–
COC(=O)c1ccc2[nH]c(NCCCNC(=O)c3cc(Cl)cc(Cl)c3)nc2c1	150	CC50 [2]: 25.7 µM; solubility kinetic [3]: 29 µM (≈ 12.2 µg/mL)
O=C(NCCCNc1nc2ccccc2[nH]1)c1cc(F)cc(F)c1	320	–
O=C(NCCCNc1nc2ccccc2[nH]1)c1cccc(Cl)c1	300	–
CS(=O)(=O)Nc1cccc(C(=O)NCCCNc2nc3ccccc3[nH]2)c1	> 5000	–
O=C(NCCNc1nc2ccccc2[nH]1)c1cc(Cl)cc(Cl)c1	1830	–
O=C(NCCCNc1nc2ccccc2[nH]1)c1cc(Cl)ccc1Cl	1210	–
COc1c(Cl)cc(C(=O)NCCCNc2nc3ccccc3[nH]2)cc1Cl	100	–
O=C(Cc1cccc(Cl)c1)NCCCNc1nc2ccccc2[nH]1	660	–
Cc1ccc(C(=O)NCCCNc2nc3ccccc3[nH]2)o1	2260	–
O=C(NCCCNc1nc2ccccc2[nH]1)c1ccc2c(c1)CCO2	3260	–
CCc1nc(N)nc(N)c1-c1ccc(Cl)cc1 [PYRIMETHAMINE]	68	IC50 (Plasmodium falciparum [4]): > 20000 nM; IC50 (Plasmodium falciparum [5]): > 20000 nM
O=C(NCCCNc1nc2ccccc2[nH]1)c1ccc(Cl)cc1	1080	–
O=C(NCCCNc1nc2ccccc2[nH]1)c1ccc(CN2CCCC2)cc1	2300	CC50 [2]: > 100 µM; solubility kinetic [3]: 322 µM (≈ 122 µg/mL)
O=C(Nc1cccc(-c2nc3ccccc3[nH]2)c1)c1cc(Cl)cc(Cl)c1	1520	CC50 [2]: 26.3 µM; selectivity ratio [6]: 17.3; solubility kinetic [3]: 64 µM (≈ 24.5 µg/mL); IC50 [7]: > 14.8 µM
CN(C)Cc1ccc(C(=O)NCCCNc2nc3ccccc3[nH]2)cc1	2260	–
O=C(NCCCNc1nc2ccccc2[nH]1)c1cc(Cl)c(O)c(Cl)c1	> 5000	–
O=C(NCCCNc1nc2ccccc2[nH]1)c1c(Cl)cccc1Cl	> 5000	–
O=C(NCCCNc1nc2ccccc2[nH]1)c1cc(Cl)cc(Cl)c1	94	IC50 (Plasmodium falciparum [4]): 410 nM; CC50 [2]: 36.3 µM; solubility kinetic [3]: 239 µM (≈ 86.8 µg/mL); IC50 (Plasmodium falciparum [5]): 1030 nM; Activity (Plasmodium falciparum [8]): Active; solubility [9]: > 100 µg/mL; inhibition (Plasmodium falciparum [10]): Active; bioavailability [11]: 81%; clearance [12]: 39.7 mL/min/kg
O=C(NCCCNc1nc2ccccc2[nH]1)c1cccc(C(F)(F)F)c1	140	–
CN(CCCNC(=O)c1cc(Cl)cc(Cl)c1)c1nc2ccccc2[nH]1	1800	–
O=C(NCCCCc1nc2ccccc2[nH]1)c1cc(Cl)cc(Cl)c1	> 5000	–
O=C(NCCCCNc1nc2ccccc2[nH]1)c1cc(Cl)cc(Cl)c1	400	–
CN(CCCNc1nc2ccccc2[nH]1)C(=O)c1cc(Cl)cc(Cl)c1	> 5000	–

SMILES	IC50 (Plasmodium falciparum [1]) [nM]	also measured
O=C(NCCCNc1nc2ccccc2[nH]1)c1ccccc1Cl	1050	–
O=C(NCCCNc1nc2ccccc2[nH]1)c1ccnc(C(F)(F)F)c1	250	CC50 [2]: > 100 µM; solubility kinetic [3]: 349 µM (≈ 127 µg/mL)
O=C(NCCCNc1nc2ccccc2[nH]1)C1CCCCC1	1800	–
COc1cccc(C(=O)NCCCNc2nc3ccccc3[nH]2)c1	930	–
O=C(NC1(c2nc3ccccc3[nH]2)CC1)c1cc(Cl)cc(Cl)c1	> 5000	–
O=C(NCCCNc1nc2c(F)cccc2[nH]1)c1cc(Cl)cc(Cl)c1	300	–
O=C(O)c1ccc2[nH]c(NCCCNC(=O)c3cc(Cl)cc(Cl)c3)nc2c1	> 5000	–
O=C(O)c1cccc(C(=O)NCCCNc2nc3ccccc3[nH]2)c1	> 5000	–
O=C(NCCCNc1nc2ccccc2[nH]1)c1cccc(CO)c1	> 5000	–
O=C(NCCCNc1nc2ccccc2[nH]1)C1CCOCC1	2640	–
O=C(c1cc(Cl)cc(Cl)c1)N1CCN(c2nc3ccccc3[nH]2)CC1	2520	–
O=C(NC1CCN(c2nc3ccccc3[nH]2)C1)c1cc(Cl)cc(Cl)c1 (stereo unspecified)	> 5000	–
O=C(NCCCNc1nc2ccccc2[nH]1)c1ccc(Cl)c(Cl)c1	170	–
O=C(NCCCNc1nc2ccccc2[nH]1)c1cccc(OC(F)(F)F)c1	370	–
O=C(NCCCNc1nc2ccccc2[nH]1)C1CCC(CO)CC1 (stereo unspecified)	> 5000	–
Cn1cccc1C(=O)NCCCNc1nc2ccccc2[nH]1	> 5000	–
O=C(NCCCNc1nc2ccccc2[nH]1)c1ccc(Cl)cc1Cl	4030	–
O=C(NCCCNc1nc2ccccc2[nH]1)c1ccccn1	> 5000	–
Cc1ccc(C(=O)NCCCNc2nc3ccccc3[nH]2)s1	1830	–
CC(CCNC(=O)c1cc(Cl)cc(Cl)c1)Nc1nc2ccccc2[nH]1 (stereo unspecified)	1580	–
O=C(NCCCNc1nc2ccccc2[nH]1)c1cccc(CN2CCCC2)c1	> 5000	–
O=C(NCCCNc1nc2cc(F)ccc2[nH]1)c1cc(Cl)cc(Cl)c1	120	–
O=C(NCCCNc1nc2ccccc2[nH]1)c1cncc(Cl)c1	460	–
Cc1cccc(C(=O)NCCCNc2nc3ccccc3[nH]2)c1	970	–

SMILES	IC50 (Plasmodium falciparum [1]) [nM]	also measured
COc1cc(OC)cc(C(=O)NCCCNc2nc3ccccc3[nH]2)c1	330	–
N#Cc1ccc2[nH]c(NCCCNC(=O)c3cc(Cl)cc(Cl)c3)nc2c1	1470	–
O=C(NCCCNc1nc2ccccc2[nH]1)C1CCNCC1	> 5000	–
CN1CCN(Cc2ccc(C(=O)NCCCNc3nc4ccccc4[nH]3)cc2)CC1	> 5000	–
CC(CNC(=O)c1cc(Cl)cc(Cl)c1)CNc1nc2ccccc2[nH]1 (stereo unspecified)	520	–
O=C(CCNC(=O)c1cc(Cl)cc(Cl)c1)Nc1nc2ccccc2[nH]1	4180	–
O=C(NCCCNc1nc2ccccc2[nH]1)c1ccccc1	3170	–
N#Cc1cccc(C(=O)NCCCNc2nc3ccccc3[nH]2)c1	380	–
CC(C)(C)OC(=O)N1CCC(C(=O)NCCCNc2nc3ccccc3[nH]2)CC1	900	CC50 [2]: > 100 µM; selectivity ratio [6]: > 111; solubility kinetic [3]: 393 µM (≈ 158 µg/mL); IC50 [7]: > 50.1 µM
O=C(NCCCNc1nc2ccccc2[nH]1)c1ccncc1	> 5000	–
O=C(NCCCNc1nc2ccccc2[nH]1)c1cccnc1	> 5000	–
O=C(NCCCNc1nc2ccccc2[nH]1)c1ccc2c(c1)OCCO2	1650	–
O=C(NCCCNc1nc2ccccc2[nH]1)C1CCC(O)CC1 (stereo unspecified)	> 5000	–
Cn1c(NCCCNC(=O)c2cc(Cl)cc(Cl)c2)nc2ccccc21	> 5000	–
O=C(NCC1(CNc2nc3ccccc3[nH]2)CC1)c1cc(Cl)cc(Cl)c1	1030	–
N#Cc1ccc(C(=O)NCCCNc2nc3ccccc3[nH]2)cc1F	1370	–
O=C(NCCCNc1nc2ccccc2[nH]1)c1ccc2c(c1)OCO2	3360	–
O=C(NCCCNc1nc2ccccc2[nH]1)c1cccc(Cl)c1Cl	3420	–
O=C(NCC(O)CNc1nc2ccccc2[nH]1)c1cc(Cl)cc(Cl)c1 (stereo unspecified)	1380	–
COC(=O)c1cccc(C(=O)NCCCNc2nc3ccccc3[nH]2)c1	630	–
CN(C)C(=O)c1cccc(C(=O)NCCCNc2nc3ccccc3[nH]2)c1	> 5000	–
O=C(NCCCNc1nc2cccnc2[nH]1)c1cc(Cl)cc(Cl)c1	2540	–
O=C(NCCCNc1nc2ccccc2[nH]1)c1cccc(O)c1	> 5000	–

From ChEMBL document CHEMBL3580590, “A Developability-Focused Optimization Approach Allows Identification of in Vivo Fast-Acting Antimalarials: N-[3-[(Benzimidazol-2-yl)amino]propyl]amides” (J Med Chem, 2015)
